KCNK9 inh = blocks the human KCNK9 two-pore domain potassium channel | HEK293 KCNK9, FluxOR thallium flux fluorescence; hits give low values | B-score at 10 µM | hit rate 1.2% among 310,000;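 active means ratio B-score over 3 SD below the library mean, with starting fluorescence within 5 SD of its mean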;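 further: negative B-score means less thallium flux so channel inhibition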
Target sequence (Q9NPC2 whole entry, looked up, the tested form may be a part): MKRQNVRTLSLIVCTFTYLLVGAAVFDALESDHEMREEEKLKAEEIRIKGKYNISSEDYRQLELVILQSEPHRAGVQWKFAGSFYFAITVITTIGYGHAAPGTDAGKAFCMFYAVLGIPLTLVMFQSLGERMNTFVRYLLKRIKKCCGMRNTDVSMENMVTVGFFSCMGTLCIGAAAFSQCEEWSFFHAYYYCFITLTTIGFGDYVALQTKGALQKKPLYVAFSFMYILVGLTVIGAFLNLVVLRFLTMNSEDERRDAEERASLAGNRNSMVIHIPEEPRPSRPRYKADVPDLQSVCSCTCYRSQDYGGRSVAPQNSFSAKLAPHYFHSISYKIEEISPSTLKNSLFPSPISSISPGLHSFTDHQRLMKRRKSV
hERG rescue = hERG (human) protection from proarrhythmic block | hit rate 0.51% among 310,000 | CHO-hERG, FluxOR thallium flux, dofetilide IC70 present | Q12809 | activation (rescue from dofetilide block), less the hit threshold, % at 10 µM;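 active means activation above the mean of controls blocked by dofetilide plus 5 SD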;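 further: thallium influx through hERG after potassium depolarization seen as dye fluorescence rise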
KCNQ1 inh = human KCNQ1 channel inhibition | P51787 | CHO-K1 KCNQ1, FluxOR thallium flux fluorescence; hits give high values | B-score at 10 µM | hit rate 1.3% among 310,000 | AID 2642;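 active means compounds whose thallium flux B-score, printed positive for inhibition, exceeds three library SD while starting fluorescence stays within three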;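 further: channel opened by potassium depolarization with thallium stimulus after 20 min compound exposure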
KCNK3 block = human KCNK3 channel inhibition, primary screen | O14649 | CHO-KCNK3 thallium flux, FluxOR fluorescence; hits give low values | B-score at 10 µM | hit rate 0.84% among 340,000 | AID 602410;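 active means B-score under library mean minus 4 SD, starting fluorescence ratio at most library mean plus 5 SD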;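 further: more negative B-score means stronger inhibition of thallium flux through KCNK3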
Kir21 block = blocks the mouse Kir2.1 inward-rectifier potassium channel; P35561; HEK293-Kir2.1, FluxOR thallium flux fluorescence; hits give low values; B-score at 10 µM; hit rate 0.85% among 310,000; AID 1672;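 active means fluorescence ratio B-score at or below minus 3 SD of library scores, with starting-brightness B-score within 2 SD, cut at about -4.2 in these data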;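 further: channel flux triggered by added potassium and thallium sulfate stimulus; B-score of peak minus minimum fluorescence over baseline after thallium stimulus; more negative B-score means stronger Kir2.1 block with less thallium influx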
KCNQ1 act = human KCNQ1 channel potentiation or activation | P51787 | CHO-K1 KCNQ1, thallium flux FluxOR fluorescence; hits give high values | B-score at 10 µM | hit rate 0.35% among 310,000 | AID 2648;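 active means fluorescence ratio B-score, a plate-corrected score, at least three library SD, with initial intensity B-score within 5 SD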
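Assay system: CHO-K1 cells stably expressing KCNQ1. Medium: assay buffer for compound exposure, DMSO matched across wells. Timing: 37 °C overnight plating, 90-min dark dye load, 20-min compound pretreatment. Signal: kinetic FluxOR fluorescence, 10 s baseline plus 110 s post-stimulus.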
KCNK9 block conf = confirmation of human KCNK9 potassium channel inhibitors; hit rate 43% among 4,900; shares compounds with KCNK9 inh; inhibition, % at 10 µM; HEK293 KCNK9 cells, FluxOR thallium flux fluorescence;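 active means thallium signal inhibited by more than 5 SD of the compound-free buffer control wells, on both duplicate plates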
Kir2-1 spec = tests whether KCNK9 modulators also affect mouse Kir2.1; shares compounds with KCNK9 inh; hit rate 4% among 4,900; Kir2.1 cells, FluxOR thallium flux fluorescence; inhibition, % at 10 µM;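 active means thallium signal drop more than 5 SD beyond the mean of the no-compound control wells, seen in both duplicate plates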;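 further: signal is fluorescence rise after thallium addition divided by baseline fluorescence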
KCNK9 uninduced = second check of KCNK9 modulator effects in non-induced HEK293 cells; FluxOR thallium flux; inhibition, % at 10 µM; hit rate 40% among 4,900; shares compounds with KCNK9 inh;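 active means thallium signal drop beyond 5 SD of the untreated control mean, on both duplicate plates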
Numbers stand for hits; – = inactive; · = no result shown. Compounds with a hit are over-represented: about 3.7% of the library has one in this group of screens.

SMILES | KCNK9 inh | hERG rescue | KCNQ1 inh | KCNK3 block | Kir21 block | KCNQ1 act | KCNK9 block conf | Kir2-1 spec | KCNK9 uninduced
Cc1ccc(NC(=O)CSCC(=O)Nc2cc(C(F)(F)F)ccc2N2CCOCC2)cc1 | – | – | – | – | – | – | · | · | ·
Cc1c(NC(=O)C(C)OC(=O)COc2cccc3c2OC(C)(C)C3)c(=O)n(-c2ccccc2)n1C (stereo unspecified) | – | – | – | – | – | – | · | · | ·
CCC(c1nnnn1Cc1ccco1)N1CCN(c2cc(Cl)ccc2C)CC1 (stereo unspecified) | -11 | – | – | – | – | – | 54% | – | 42%
CCOc1ccccc1CNC(=O)C1CCN(c2nnc(C)c3c(C)n(-c4ccc(C)cc4)nc23)CC1 | – | – | – | – | – | – | · | · | ·
Cc1sc2nc(SCc3nc4ccccc4[nH]3)n(Cc3ccco3)c(=O)c2c1C | -8.25 | – | – | – | – | – | 26.5% | – | 31.5%
CC(=O)NC(=S)Nc1ccc(N2CCOCC2)c(S(=O)(=O)Nc2cc(Cl)ccc2Cl)c1 | -15 | – | – | – | – | – | 66% | – | 27%
C=CCn1c(COc2ccc3c(c2)CCCC3)nnc1SCC(=O)Nc1cccc(SC)c1 | – | – | 9 | – | – | – | – | – | 30%
CCOC(=O)C1CCN(C(=O)c2ccc(Oc3cc(Cl)cc(Cl)c3)o2)CC1 | – | – | – | – | – | – | – | – | –
Cc1ccc(C)n1-n1c(C)nc2sc(-c3ccccc3)cc2c1=O | – | – | – | – | – | – | – | – | –
CC(/C=C1\SC(=S)N(NC(=O)c2ccccc2C)C1=O)=C\c1ccccc1 | – | – | – | – | – | – | · | · | ·
COc1ccc(C(=O)Nn2c(SCc3cccc([N+](=O)[O-])c3)nc3ccccc3c2=O)cc1 | -12.3 | – | – | – | – | – | 68.0% | – | 31.5%
CCCN(CCC)CCOc1cc(C)ccc1C(C)C | – | – | – | – | – | – | · | · | ·
O=C(OC(c1ccccc1)c1nccc2ccccc12)c1cccc([N+](=O)[O-])c1 (stereo unspecified) | -13 | – | 7 | – | – | – | 40% | – | 48%
CS(=O)(=O)N(CC(=O)NCCSCc1ccccc1)c1ccccc1F | – | – | – | – | – | – | · | · | ·
NC(=O)c1ncn([C@@H]2O[C@H](CNCc3cccc(OC4CCCC4)c3)[C@@H](O)[C@H]2O)n1 | · | · | · | – | · | · | · | · | ·
Cc1ccc([N+](=O)[O-])c(OCCN2CCNCC2)c1 | – | – | – | – | – | – | – | – | –
O=C1CC2(CCCCC2)Oc2ccc(F)cc21 | – | – | – | – | – | – | · | · | ·
Fc1cccc(-c2cc3nc4c(c(NCc5ccco5)n3n2)CCCC4)c1 | -10.1 | – | – | – | – | – | 37.0% | – | 31.5%
Oc1ccc2cc(Br)ccc2c1CN1CCCC1 | – | – | – | – | – | – | · | · | ·
Cc1ccc(OCCN2C(=O)NC3(CCc4ccccc4C3)C2=O)cc1 (stereo unspecified) | – | – | – | – | – | – | · | · | ·
Cc1ccc(O)c(C(=O)c2cc(C(=O)NCCc3ccccc3)c(=O)n(CCc3ccccc3)c2)c1 | – | – | 6 | – | – | – | – | – | –
Cc1cc(C)cc(CC(Cc2nc3ccccc3[nH]2)c2nc3ccccc3[nH]2)c1 (stereo unspecified) | -8.1 | – | 12 | – | – | – | 29.0% | – | 37.0%
CCN(C(=O)C1CCN(c2nc(-c3ccc(OC)cc3)no2)CC1)c1ccccc1 | – | – | – | – | – | – | · | · | ·
COc1cc(-c2cc(N)n(S(=O)(=O)c3ccc(F)cc3)n2)cc(OC)c1OC | – | – | – | – | – | – | · | · | ·
CN(C)c1nc(NCc2ccccc2)nc(N/N=C/c2ccc(Cl)cc2Cl)n1 | – | – | – | – | – | – | – | – | –
SMILES | KCNK9 inh | hERG rescue | KCNQ1 inh | KCNK3 block | Kir21 block | KCNQ1 act | KCNK9 block conf | Kir2-1 spec | KCNK9 uninduced
CN1CCN(C2=C(Cl)C(=O)C(c3cnc(N4CCCCC4)s3)=C(Cl)C2=O)CC1 | -17.1 | – | 16 | – | – | – | – | – | 38.5%
Cc1ccc(C(=O)O/N=C/c2c(C(F)(F)F)nn(C)c2Sc2ccc(Cl)cc2)cc1 | – | – | – | – | – | – | – | – | –
COC(=O)c1ccc(COc2ccccc2/C=C(\C#N)C(=O)Nc2c(C)cccc2C)cc1 | -13 | – | – | – | – | – | 76% | – | 34%
COc1ccc(NC(=S)Nc2ccccc2OC)c(OC)c1 | – | – | – | – | – | – | · | · | ·
CCc1ccc(-c2csc(NC(=O)C3=NN(c4ccccc4)C(=O)CC3)n2)cc1 | – | – | – | – | – | – | – | – | –
N#Cc1nc(Cc2ccccc2)oc1N1CCN(c2cccc(Cl)c2)CC1 | -11 | – | – | – | – | – | 38% | – | –
CCOc1ccc(-c2c(=O)n(OCC)c3ccccc3[n+]2[O-])cc1 | – | – | – | – | – | – | · | · | ·
COc1ccc(/C=C/C(=O)c2ccccc2)cc1COc1ccc(F)cc1 | -12.8 | – | – | – | – | – | 70.0% | 28.5% | 55.0%
CC(C)(C)OC(=O)C[C@@H]1C/C=C\C[C@H](CC(=O)N(CCO)Cc2ccccc2)C(=O)NCCOC1=O | · | · | · | – | · | · | · | · | ·
CNS(=O)(=O)c1cccc(C(=O)OCc2cc(Cl)cc3c2OCOC3)c1 | -13 | – | – | – | – | – | 48% | – | –
O=C1c2cccnc2C(=O)N1Cc1ccc(S(=O)(=O)N2CCOc3ccc(Cl)cc32)cc1 | – | – | – | – | – | – | · | · | ·
Nc1ncc(Br)cc1S(=O)(=O)NCCC(=O)NC1CCCCC1 | – | – | – | – | – | – | · | · | ·
CCn1cc(C2=NC(C(C)C)CO2)c2ccccc21 (stereo unspecified) | – | – | – | – | – | – | – | – | –
O=C(COc1ccc2ccccc2c1)Nc1cccc2cccnc12 | -8.7 | – | – | – | – | – | 46% | – | 39%
Cc1[nH]n(-c2ccccc2)c(=O)c1N=Nc1ccc(C(=O)O)cc1 | – | – | – | – | – | – | · | · | ·
Cc1ccc(S(=O)(=O)c2c(C)nn(C(C)(C)C)c2OC(=O)C(C)C)cc1 | – | – | – | – | – | – | · | · | ·
O=C(C1CCN(S(=O)(=O)c2ccc(Br)s2)CC1)N1CCc2ccccc21 | – | – | – | – | – | – | – | – | –
CCc1ccc(NC(=S)Nc2cc(C(=O)O)ccc2N2CC3CC(C2)c2cccc(=O)n2C3)cc1 (stereo unspecified) | – | – | – | – | – | – | · | · | ·
CSc1cccc(NC(=O)Cn2cnc(S(=O)(=O)N3CCCC3)c2)c1 | – | – | – | – | – | – | · | · | ·
N#CC(C(=O)NCCc1ccccc1)c1nc2ccccc2nc1N1CCCCC1 (stereo unspecified) | – | – | – | – | – | – | · | · | ·
CCN(CC)c1nc2ccccc2nc1C(C#N)C(=O)NCCc1ccccc1 (stereo unspecified) | – | – | – | – | – | – | · | · | ·
Cc1cc(C)cc(C(=O)NCC(=O)OCC(=O)NC2CCCc3ccccc32)c1 (stereo unspecified) | · | · | · | – | · | · | · | · | ·
COc1ccc(-c2c(C)n([O-])c3c([n+]2=O)CCCC3)cc1OC | – | – | – | · | – | – | · | · | ·
